The results in this text go back to PubChem BioAssay AID651651 (Broad Institute, 2012).

The source made the active and inactive calls.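 The calls were made as follows: active = signal-lowering compounds whose fitted half-effect concentration is no more than twice the top tested dose; inconclusive = flat curve with 30 to 70% inhibition, or poor fit; inactive = the rest.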

The experiment in a line: quencher artefacts in RAD54 branch migration readout – biochemical, Cy5 label, cherry-picked samples, artefact control for RAD54 inhibitor project, dose response (AID 651651). As to conditions: Cy5 DNA fluorescence quench counter-screen; series mostly up to 50 µM. An outline of the steps: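 Medium: 25 mM Tris pH 7.5, 3 mM MgCl2, 2 mM ATP. Material: human RAD54 enzyme. Quantity: RAD54 30 nM in enzyme mix. Technique: Cy5 fluorescence. Schedule: 60 min reaction at room temperature after substrate addition. Dosing: pinned compound dose series, 10 mM stock solutions.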
Background: A counterscreen serves to expose hits that act by an unwanted route or on another target.
In the case of `COc1ccccc1CNC(=O)C[C@@H]1C[C@@H]2c3cc(NC(=O)CN(C)C)ccc3O[C@@H]2[C@@H](CO)O1`, the result was inactive.
Consider `COc1ccc(CN(C)C[C@@H]2Oc3ccc(NC(=O)Nc4ccccc4)cc3C(=O)N([C@@H](C)CO)C[C@H]2C)cc1`, for which the outcome was inactive.
Turning to `C[C@H]1CN([C@@H](C)CO)C(=O)Cc2cc(NC(=O)Nc3cccc4ccccc34)ccc2O[C@H]1CN(C)S(=O)(=O)c1ccc(F)cc1`, the molecule was called inactive.
In the case of `Cc1ccc(S(=O)(=O)N(C)C[C@@H]2Oc3ccc(NC(=O)NC4CCCCC4)cc3CC(=O)N([C@H](C)CO)C[C@@H]2C)cc1` it was “inactive”; in that of `COc1ccc(CN(C)C[C@@H]2Oc3ccc(NC(=O)Nc4ccc5c(c4)OCO5)cc3C(=O)N([C@@H](C)CO)C[C@H]2C)cc1`, “inactive”; in that of `C[C@@H]1CN([C@H](C)CO)C(=O)c2cc(NC(=O)Nc3ccc4c(c3)OCO4)ccc2O[C@H]1CN(C)C(=O)Nc1cccc2ccccc12`, “inactive”.
Turning to `Cc1noc(C)c1NC(=O)Nc1ccc2c(c1)C(=O)N([C@H](C)CO)C[C@H](C)[C@H](CN(C)S(C)(=O)=O)OCCCC[C@H](C)O2`, the molecule was classed as inactive.
Turning to `COc1ccc(-c2ccc3c(c2)[C@H]2[C@H](CCN2C(=O)Cc2cccnc2)[C@H](CO)N3C)cc1`, the molecule was classed as inactive.
Consider `COc1ccc(CN(C)C[C@@H]2Oc3ccc(NC(=O)Nc4c(C)noc4C)cc3C(=O)N([C@H](C)CO)C[C@H]2C)cc1`, for which the call was inactive.
As to `COc1ccc(S(=O)(=O)N(C)C[C@@H]2Oc3ccc(NC(=O)Nc4ccccc4)cc3CC(=O)N([C@@H](C)CO)C[C@@H]2C)cc1`, the call was inactive.
On to `C/C=C/c1ccc([C@@H]2[C@@H](CO)N3CCCCN(C(=O)Nc4ccc(F)cc4)C[C@H]23)cc1`, for which the call was inactive.
`COc1cccc(S(=O)(=O)N2CCCCN3[C@@H](CO)[C@H](c4ccc(C#CCC(C)C)cc4)[C@@H]3C2)c1`: the call was inactive.
`COc1ccc(S(=O)(=O)N(C)C[C@@H]2Oc3ccc(NC(=O)Nc4c(C)noc4C)cc3CC(=O)N([C@@H](C)CO)C[C@@H]2C)cc1`: the molecule was classed as inactive.
With `CN(C)c1ccc2c(c1)[C@@H]1C[C@@H](CC(=O)NCc3cc(F)ccc3F)O[C@H](CO)[C@@H]1O2`, the molecule was classed as inactive.
To `COc1ccc(NC(=O)Nc2ccc3c(c2)CC(=O)N([C@H](C)CO)C[C@H](C)[C@H](CN(C)S(=O)(=O)c2ccc(OC)cc2)O3)cc1` belongs “inactive”.
Turning to `C[C@@H]1CN([C@@H](C)CO)C(=O)c2cc(NS(=O)(=O)c3cccs3)ccc2O[C@@H]1CN(C)C(=O)Nc1cccc2ccccc12`, the outcome was inactive.
On to `COc1ccc(CN(C)C[C@@H]2Oc3ccc(NC(=O)Nc4ccc(F)cc4)cc3C(=O)N([C@H](C)CO)C[C@H]2C)cc1`, for which the outcome was inactive.
To `Cc1noc(C)c1NC(=O)Nc1ccc2c(c1)C(=O)N([C@@H](C)CO)C[C@H](C)[C@@H](CN(C)S(C)(=O)=O)OCCCC[C@@H](C)O2` belongs “inactive”.
In the case of `COc1ccc(CN(C)C[C@@H]2Oc3ccc(NC(=O)Nc4ccc5c(c4)OCO5)cc3C(=O)N([C@H](C)CO)C[C@H]2C)cc1` it was “inactive”; in that of `CS(=O)(=O)N1[C@@H]2Cn3c(ccc(C4=CCCCC4)c3=O)[C@H]1[C@@H](C(=O)N1CCOCC1)[C@@H]2CO`, “inactive”.
To `C[C@H]1CN([C@@H](C)CO)C(=O)Cc2cc(NC(=O)Nc3cccc4ccccc34)ccc2O[C@H]1CN(C)S(=O)(=O)c1ccc(Cl)cc1` belongs “inactive”; to `COc1ccc(S(=O)(=O)Nc2ccc3c(c2)[C@@H]2C[C@H](CC(=O)NCC4CC4)O[C@H](CO)[C@@H]2O3)cc1`, “inactive”.
For `Cc1cc(C(=O)Nc2cccc3c2O[C@H](CN(C)Cc2ccc(C(F)(F)F)cc2)[C@@H](C)CN([C@H](C)CO)C3=O)n(C)n1`, the outcome was inactive.
On to `C[C@H](NC(=O)C[C@H]1C[C@H]2c3cc(NC(=O)c4cccnc4)ccc3O[C@H]2[C@@H](CO)O1)c1ccccc1`, for which the outcome was inactive.
Take `Cc1ccc(S(=O)(=O)N(C)C[C@@H]2Oc3ccc(NC(=O)NC(C)C)cc3C(=O)N([C@H](C)CO)C[C@H]2C)cc1`: the call was inactive.
Take `COc1ccc(CN(C)C[C@@H]2Oc3ccc(NC(=O)Nc4ccccc4)cc3C(=O)N([C@H](C)CO)C[C@H]2C)cc1`: the outcome was inactive.
In the case of `CC(C)NC(=O)Nc1ccc2c(c1)C(=O)N([C@H](C)CO)C[C@@H](C)[C@H](CN(C)S(=O)(=O)c1ccc(Cl)cc1)O2` it was “inactive”.
As for `O=C(NC1CCC1)[C@@H]1[C@@H](CO)[C@@H]2Cn3c(ccc(-c4ccc(F)cc4)c3=O)[C@@H]2N1Cc1ccccn1`, the molecule was classed as inactive.
Consider `COc1ccc(CN(C)C[C@@H]2Oc3ccc(NC(=O)NC(C)C)cc3C(=O)N([C@H](C)CO)C[C@H]2C)cc1`, for which the molecule was classed as inactive.
To `COCC(=O)Nc1ccc2c(c1)[C@H]1C[C@@H](CC(=O)NCc3ccccc3F)O[C@H](CO)[C@H]1O2` belongs “inactive”.
